Shown are actives, neighbours in structure and some others; about 0.55% of the full set was active somewhere.
OXTR ag: activates the human oxytocin receptor | activation, % at 3 µM | CHO-OTR cells, Fluo-8 calcium fluorescence; normalized: DMSO 0%, oxytocin 100% | 320,000 tested, 0.32% active;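 active means activation above the mean of all tested compounds plus 3 SD, cutoff set per screening run, cut at about 20% in these data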;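 further: peak over basal fluorescence ratio from a 100 s FLIPR kinetic read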
Target sequence (P30559 whole entry, looked up): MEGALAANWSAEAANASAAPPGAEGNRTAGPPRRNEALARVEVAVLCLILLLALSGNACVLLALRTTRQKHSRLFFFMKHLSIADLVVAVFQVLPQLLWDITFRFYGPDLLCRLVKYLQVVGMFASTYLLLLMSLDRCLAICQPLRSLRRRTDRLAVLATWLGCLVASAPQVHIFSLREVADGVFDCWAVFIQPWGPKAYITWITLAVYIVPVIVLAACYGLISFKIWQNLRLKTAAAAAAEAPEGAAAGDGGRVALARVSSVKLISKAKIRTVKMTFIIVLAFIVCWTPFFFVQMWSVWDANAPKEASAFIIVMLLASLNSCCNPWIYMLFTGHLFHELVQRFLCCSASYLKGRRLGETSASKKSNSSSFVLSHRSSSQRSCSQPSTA
TRPML3 agonist: agonists of human TRPML3 channel | 220,000 tested, 0.29% active | HEK293 TRPML3-YFP, Fluo-8 calcium fluorescence; 100% = the carbachol control signal | activation, % at 3 µM;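 active means activation above its plate's cutoff, the mean activation of the plate's test wells plus 3 SD, cut at about 12% in these data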
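Test system: HEK293 cells stably carrying human TRPML3-YFP; Doses: single dose, 3 µM final nominal compound, 0.3% DMSO final; Schedule: dye loading 1 h 37 °C then 30 min ambient, 125 s read; Technique: Fluo-8 calcium fluorescence; Benchmarks: high control carbachol 87 µM, low control DMSO.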
V1aR counter: activates human V1a receptor in oxytocin agonist counter-screen; P37288; CHO-V1R cells, Fluo-8 calcium fluorescence, agonist mode; 0% DMSO, 100% 3 nM vasopressin; activation, % at 3 µM; 320,000 tested, 0.25% active; AID 2797;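 active means activation above the mean activation of all tested compounds plus 3 SD, per screening run, cut at about 20% in these data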;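 further: signal is peak over basal fluorescence ratio across a 100 second FLIPR read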
OXTR potentiator: human OXTR potentiation | P30559 | CHO-OTR cells, Fluo-8 calcium fluorescence, potentiator mode; 0% = oxytocin EC15, 100% = EC100 | activation, % at 3 µM | 320,000 tested, 0.061% active;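 active means activation above that plate's cutoff, the mean activation of tested compounds plus 3 SD, cut at about 6.6% in these data, passing the limit was not always enough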
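Material: human OTR in CHO cells. Compound: 3.0 µM, one dose. Timing: compound 6 min at room temperature before oxytocin, 100 s read. Evaluation: % activation of max/min ratio relative to oxytocin controls. Replication: single well per compound, singlicate. Signal: Fluo-8 calcium dye fluorescence.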
TRPN1 ag: zebrafish TRPN1 (NompC) channel agonism | 220,000 tested, 0.18% active | activation, % at 3 µM | HEK293 zebrafish TRPN1-YFP, Fluo-8 calcium fluorescence; 100% = response to 87 µM carbachol;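 active means activation above its plate's cutoff, the mean activation of test wells on that plate plus 3 SD, cut at about 19% in these data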
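Material: zebrafish TRPN1-YFP in HEK293 cells; Doses: single test compound dose, 3 µM nominal, 0.3% DMSO; Timing: dye loading 1 h at 37 °C, then 30 min room temperature; Technique: intracellular calcium fluorescence with Fluo-8; Benchmarks: high carbachol 87 µM, low DMSO alone.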
Of the large screens only hits and unclear results are named; the others gave an inactive call.

COc1ccc(CNc2nc3ccccc3n2C)c(OC)c1	none
O=C(O)c1ccc(NNC(=S)Nc2cc(C(F)(F)F)ccc2Cl)cc1	none (no result: TRPML3 agonist, TRPN1 ag)
COc1ccc(NC(=O)CN(C)C(=O)c2ccc(OCc3ccccc3)c(OC)c2)cc1	none (no result: TRPML3 agonist, TRPN1 ag)
COc1ccc2cc(C(=O)N/N=C/c3sc4ccccc4c3O)ccc2c1	OXTR ag 36, V1aR counter 35
O=C(c1ccc(S(=O)(=O)Nc2cccc(C(F)(F)F)c2)cc1)N1CCOCC1	none (no result: TRPML3 agonist, TRPN1 ag)
CCCC(=O)NC(=S)Nc1ccc(S(=O)(=O)Nc2ccc(OCC)cc2)cc1	none
CC1=C/C(=N\OS(=O)(=O)c2ccccc2)C(C(C)C)=CC1=O	TRPML3 agonist 35
CCN(CC)c1ccc(/C=C2\C(=O)c3ccc(C(=O)O)cc3C2=O)cc1	OXTR ag 160.8, TRPML3 agonist 23.5, V1aR counter 65.6, TRPN1 ag 68.7
Cc1ccc(NS(=O)(=O)c2ccc(C(=O)N3CC(C)CC(C)C3)cc2)cc1 (centres undefined)	OXTR ag 69, V1aR counter 43 (no result: TRPML3 agonist, TRPN1 ag)
O=C(Oc1ccc(-c2nnco2)cc1)c1ccc(Br)o1	none (no result: TRPML3 agonist, TRPN1 ag)
Cc1ccc(N2CC(C(=O)Nc3ccc(C)c(S(=O)(=O)N(C)C)c3)CC2=O)cc1 (centres undefined)	none
Cc1ccc2c(c1)C1CN(C)CCC1N2S(=O)(=O)c1ccccc1F (centres undefined)	none (no result: TRPML3 agonist, TRPN1 ag)
CN(C1CCCCC1)S(=O)(=O)c1cn(C)c(=O)n(C)c1=O	none (no result: TRPML3 agonist, TRPN1 ag)
O=C(Nc1cccc(F)c1)/C(=C/c1ccco1)NC(=O)c1ccco1	none (no result: TRPML3 agonist, TRPN1 ag)
COc1ccc(C2=Nn3c(nnc3C(F)(F)F)SC2)cc1	none (no result: TRPML3 agonist, TRPN1 ag)
Cc1cc(NC(=O)Nc2ccccc2F)ccc1Br	none
COc1ccc(C2CC3(CC(C)(C)NC(SC)=N3)Oc3cc(O)cc(C)c32)cc1 (centres undefined)	OXTR ag 39.3, V1aR counter 51.0
CCOc1cc(C=O)ccc1OCCn1c([N+](=O)[O-])cnc1C	none (no result: TRPML3 agonist, TRPN1 ag)
CCOc1ccc(NS(=O)(=O)c2ccc(NC(=S)NC(=O)CC(C)C)cc2)cc1	OXTR ag 20, V1aR counter 23
CCOc1ccc(NS(=O)(=O)c2ccc(C(=O)NCC(c3ccco3)N(C)C)cc2)cc1 (centres undefined)	OXTR ag 26.1, V1aR counter 22.6 (no result: TRPML3 agonist, TRPN1 ag)
COC(=O)c1ccc(/C(O)=C(\C#N)c2nc3ccccc3s2)cc1	none
CCN(CC)c1ccc2cc(-c3nc4ccccc4[nH]3)c(=O)oc2c1	OXTR ag 322.8, TRPML3 agonist 54.5, V1aR counter 287.7, TRPN1 ag 128.2
O=C(NCc1ccccc1)C(=O)NCC1CCCN1S(=O)(=O)c1cccs1 (centres undefined)	none (no result: TRPML3 agonist, TRPN1 ag)
O=C(COC(=O)c1cccnc1Cl)Nc1nc(-c2ccccc2)cs1	none
COc1cc(-c2noc(C)c2-c2ccc(N(C)C)nc2)cc(OC)c1OC	OXTR ag 36, V1aR counter 34 (no result: TRPML3 agonist, TRPN1 ag)
CCN(CC(=O)Nc1ccc2c(c1)OCCO2)C(=O)COc1ccc(C)cc1	none (no result: TRPML3 agonist, TRPN1 ag)
O=C(C[C@@H]1C/C=C/CCCC(=O)O[C@H](c2ccccc2)CNC1=O)N[C@H](CO)Cc1ccccc1	none (no result: TRPML3 agonist, TRPN1 ag)
CSc1ccc(Cn2nnc(C(=O)NCc3ccccc3)c2N)cc1	OXTR ag 36, V1aR counter 36
Cc1cc(N2CCCC2)ccc1/C=C1\NC(=S)N(C)C1=O	OXTR ag 54, V1aR counter 49
O[C@@H](c1cc(C(F)(F)F)nc2c(C(F)(F)F)cccc12)[C@H]1CCCCN1	none (no result: TRPML3 agonist, TRPN1 ag)
O=C(Cc1ccc(Cl)cc1)Nc1ncc([N+](=O)[O-])s1	TRPN1 ag 22 (no result: OXTR ag, V1aR counter, OXTR potentiator)
Cc1ccc(NS(=O)(=O)c2ccc(C(=O)NC3CCN(Cc4ccccc4)CC3)cc2)cc1	OXTR ag 21.5, V1aR counter 20.8 (no result: TRPML3 agonist, TRPN1 ag)
Cc1ccc(NS(=O)(=O)c2ccc(C(=O)NCc3ccccn3)cc2)cc1	OXTR ag 25.0, V1aR counter 30.9 (no result: TRPML3 agonist, TRPN1 ag)

Assay outcomes deposited in PubChem by The Scripps Research Institute Molecular Screening Center.
